Laboratory results: ChEMBL document CHEMBL4130523, “Targeting the Allosteric Site of Oncoprotein BCR-ABL as an Alternative Strategy for Effective Target Protein Degradation” (ACS Med Chem Lett, 2017)
pIC50: −log10 of the molar value. Active and inactive are the calls of the source. The calls are words filed in the database; no cut-off is given here.

What was measured:
[1] = target: T1, Bcr/Abl fusion protein (Homo sapiens) (UniProt P00519+P11274); assay: Inhibition of BCR-ABL phosphorylation in human K562 cells at 100 nM after 6 hrs by Western blot analysis relative to beta-actin; assay type: cell-based
T1 sequence (P00519 whole entry, looked up, the tested form may be a part): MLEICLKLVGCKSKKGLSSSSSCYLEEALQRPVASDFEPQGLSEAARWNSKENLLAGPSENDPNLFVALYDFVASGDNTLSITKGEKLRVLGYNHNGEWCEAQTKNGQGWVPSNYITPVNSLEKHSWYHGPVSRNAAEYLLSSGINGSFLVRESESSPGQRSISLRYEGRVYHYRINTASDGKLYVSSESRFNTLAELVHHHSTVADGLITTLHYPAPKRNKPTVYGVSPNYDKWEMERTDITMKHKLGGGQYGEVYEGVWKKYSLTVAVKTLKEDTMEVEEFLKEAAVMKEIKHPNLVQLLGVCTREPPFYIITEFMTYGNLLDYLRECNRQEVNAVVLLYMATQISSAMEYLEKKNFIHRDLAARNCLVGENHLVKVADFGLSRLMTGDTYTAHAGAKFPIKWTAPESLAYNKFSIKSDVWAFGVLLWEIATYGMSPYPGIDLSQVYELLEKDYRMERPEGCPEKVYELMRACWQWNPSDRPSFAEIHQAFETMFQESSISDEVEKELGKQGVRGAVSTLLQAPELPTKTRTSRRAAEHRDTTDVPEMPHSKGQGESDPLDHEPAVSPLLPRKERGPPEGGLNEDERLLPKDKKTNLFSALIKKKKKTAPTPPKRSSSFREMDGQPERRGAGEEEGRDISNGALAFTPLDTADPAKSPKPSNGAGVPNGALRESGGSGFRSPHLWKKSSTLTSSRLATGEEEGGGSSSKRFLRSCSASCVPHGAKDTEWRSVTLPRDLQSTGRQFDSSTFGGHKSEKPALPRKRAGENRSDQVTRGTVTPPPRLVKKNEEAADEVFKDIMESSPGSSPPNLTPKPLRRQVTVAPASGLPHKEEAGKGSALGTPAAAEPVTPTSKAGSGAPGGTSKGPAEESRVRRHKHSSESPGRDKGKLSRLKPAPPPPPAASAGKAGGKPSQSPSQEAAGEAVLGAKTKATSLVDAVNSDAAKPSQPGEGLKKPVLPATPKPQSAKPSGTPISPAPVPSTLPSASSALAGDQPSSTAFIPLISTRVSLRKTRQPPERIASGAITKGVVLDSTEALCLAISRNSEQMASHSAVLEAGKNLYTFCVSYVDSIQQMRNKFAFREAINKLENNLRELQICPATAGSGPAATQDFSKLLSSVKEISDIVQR
T1 sequence (P11274 whole entry, looked up, the tested form may be a part): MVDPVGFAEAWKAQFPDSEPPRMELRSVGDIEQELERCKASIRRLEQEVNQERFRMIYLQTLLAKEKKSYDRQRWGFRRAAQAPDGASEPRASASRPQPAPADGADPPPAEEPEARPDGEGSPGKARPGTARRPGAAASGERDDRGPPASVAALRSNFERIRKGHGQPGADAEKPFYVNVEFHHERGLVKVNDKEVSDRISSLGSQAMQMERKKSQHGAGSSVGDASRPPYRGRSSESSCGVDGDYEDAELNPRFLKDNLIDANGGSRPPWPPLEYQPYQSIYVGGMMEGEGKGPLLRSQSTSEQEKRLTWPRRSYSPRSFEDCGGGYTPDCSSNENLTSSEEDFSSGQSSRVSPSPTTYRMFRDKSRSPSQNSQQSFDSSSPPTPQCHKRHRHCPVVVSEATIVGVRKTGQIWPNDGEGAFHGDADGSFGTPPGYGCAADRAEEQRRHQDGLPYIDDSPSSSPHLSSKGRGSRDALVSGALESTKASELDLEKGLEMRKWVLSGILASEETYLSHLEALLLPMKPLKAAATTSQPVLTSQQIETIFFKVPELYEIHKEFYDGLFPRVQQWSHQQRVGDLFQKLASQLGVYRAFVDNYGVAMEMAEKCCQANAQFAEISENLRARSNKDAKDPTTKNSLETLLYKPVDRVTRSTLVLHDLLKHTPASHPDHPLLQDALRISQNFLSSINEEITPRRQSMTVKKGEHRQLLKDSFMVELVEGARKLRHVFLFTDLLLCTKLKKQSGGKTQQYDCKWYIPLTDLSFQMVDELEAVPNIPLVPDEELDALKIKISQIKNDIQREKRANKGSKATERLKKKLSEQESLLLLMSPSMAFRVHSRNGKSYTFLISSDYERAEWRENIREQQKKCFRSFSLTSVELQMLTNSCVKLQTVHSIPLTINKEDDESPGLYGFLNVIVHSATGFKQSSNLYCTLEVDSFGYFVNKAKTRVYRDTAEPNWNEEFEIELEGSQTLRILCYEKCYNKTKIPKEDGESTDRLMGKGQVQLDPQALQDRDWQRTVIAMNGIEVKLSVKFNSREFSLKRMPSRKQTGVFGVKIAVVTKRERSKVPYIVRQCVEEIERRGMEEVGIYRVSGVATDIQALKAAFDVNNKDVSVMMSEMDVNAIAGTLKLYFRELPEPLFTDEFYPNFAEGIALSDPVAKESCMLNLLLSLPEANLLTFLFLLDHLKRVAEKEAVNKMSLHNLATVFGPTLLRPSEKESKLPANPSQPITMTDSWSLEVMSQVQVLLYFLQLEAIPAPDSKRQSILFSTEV

[2] = target: T1, Bcr/Abl fusion protein (Homo sapiens); assay: Inhibition of BCR-ABL in human K562 cells assessed as reduction in CrkL phosphorylation at 100 nM after 6 hrs by Western blot analysis; assay type: cell-based
Summary of the method: (§1)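 K562 cells were exposed to 100 nM compound for 6 h. Lysates were immunoblotted for phosphorylated STAT5 and phosphorylated CrkL, which are BCR-ABL substrates, alongside phosphorylated BCR-ABL.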

[3] = target: T1, Bcr/Abl fusion protein (Homo sapiens); assay: Inhibition of BCR-ABL in human K562 cells assessed as reduction in STAT5 phosphorylation at 100 nM after 6 hrs by Western blot analysis; assay type: cell-based; summary of the method: as §1
[4] = target: Tyrosine-protein kinase ABL1 (Homo sapiens, UniProt P00519); assay: Inhibition of recombinant human His-tagged full length ABL1 allosteric site expressed in baculovirus expression system by TR-FRET assay
Tyrosine-protein kinase ABL1, sequence (P00519 whole entry): as the sequence (P00519 whole entry, looked up, the tested form may be a part) above

K562 [5] = assay: Growth inhibition of human K562 cells up to 1000 nM after 48 hrs by WST-8 assay; assay type: functional, cell-based
Summary of the method: (§2)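 Cells exposed for 48 h to a graded concentration series of compound. Growth was read per well and reported as mean ± standard deviation of triplicate (n = 3) determinations.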

[6] = target: Baculoviral IAP repeat-containing protein 2 (Homo sapiens, UniProt Q13490); assay: Inhibition of recombinant human His-tagged cIAP1 (Leu250 to Gly350 residues) expressed in Escherichia coli by TR-FRET assay
Baculoviral IAP repeat-containing protein 2, sequence (Q13490 whole entry): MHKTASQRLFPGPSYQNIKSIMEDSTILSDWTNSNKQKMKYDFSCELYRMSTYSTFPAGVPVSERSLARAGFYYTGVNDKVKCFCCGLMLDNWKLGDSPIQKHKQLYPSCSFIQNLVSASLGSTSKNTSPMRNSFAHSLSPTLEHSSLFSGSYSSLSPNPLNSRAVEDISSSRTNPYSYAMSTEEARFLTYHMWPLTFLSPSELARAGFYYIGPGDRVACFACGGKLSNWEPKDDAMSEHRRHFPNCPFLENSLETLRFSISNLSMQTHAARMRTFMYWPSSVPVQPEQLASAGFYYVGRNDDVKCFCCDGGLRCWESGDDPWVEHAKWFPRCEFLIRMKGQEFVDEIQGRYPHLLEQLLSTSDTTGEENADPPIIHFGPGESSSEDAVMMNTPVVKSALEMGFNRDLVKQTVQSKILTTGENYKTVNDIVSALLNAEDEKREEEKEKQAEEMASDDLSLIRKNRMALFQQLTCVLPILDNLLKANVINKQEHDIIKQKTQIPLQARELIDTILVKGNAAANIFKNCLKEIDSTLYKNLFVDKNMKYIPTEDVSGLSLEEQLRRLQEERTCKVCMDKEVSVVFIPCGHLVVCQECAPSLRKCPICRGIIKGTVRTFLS

[7] = target: Baculoviral IAP repeat-containing protein 2/Tyrosine-protein kinase ABL1/Breakpoint cluster region protein (Homo sapiens) (UniProt P00519+P11274+Q13490); assay: Induction of cIAP1-mediated BCR-ABL degradation in human K562 cells at 100 nM after 6 hrs by Western blot analysis relative to beta-actin; assay type: cell-based
Baculoviral IAP repeat-containing protein 2/Tyrosine-protein kinase ABL1/Breakpoint cluster region protein (Homo sapiens), sequence (P00519 whole entry, looked up): as the sequence (P00519 whole entry, looked up, the tested form may be a part) above
Baculoviral IAP repeat-containing protein 2/Tyrosine-protein kinase ABL1/Breakpoint cluster region protein (Homo sapiens), sequence (P11274 whole entry, looked up): as the sequence (P11274 whole entry, looked up, the tested form may be a part) above
Baculoviral IAP repeat-containing protein 2/Tyrosine-protein kinase ABL1/Breakpoint cluster region protein (Homo sapiens), sequence (Q13490 whole entry, looked up): as the sequence (Q13490 whole entry) above
Summary of the method: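 K562 cells were treated for 6 h with test agent at graded concentrations, or with IAP ligand 4 at 10 μM as competitor. BCR-ABL was then immunoblotted. BCR-ABL band intensity was normalized to β-actin and expressed relative to a vehicle control set at 100. Means ± standard deviation, n = 3.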

[8] = target: Baculoviral IAP repeat-containing protein 3 (Homo sapiens, UniProt Q13489); assay: Inhibition of recombinant human His-tagged cIAP2 (Gln238 to Ser349 residues) expressed in Escherichia coli by TR-FRET assay
Baculoviral IAP repeat-containing protein 3, sequence (Q13489 whole entry): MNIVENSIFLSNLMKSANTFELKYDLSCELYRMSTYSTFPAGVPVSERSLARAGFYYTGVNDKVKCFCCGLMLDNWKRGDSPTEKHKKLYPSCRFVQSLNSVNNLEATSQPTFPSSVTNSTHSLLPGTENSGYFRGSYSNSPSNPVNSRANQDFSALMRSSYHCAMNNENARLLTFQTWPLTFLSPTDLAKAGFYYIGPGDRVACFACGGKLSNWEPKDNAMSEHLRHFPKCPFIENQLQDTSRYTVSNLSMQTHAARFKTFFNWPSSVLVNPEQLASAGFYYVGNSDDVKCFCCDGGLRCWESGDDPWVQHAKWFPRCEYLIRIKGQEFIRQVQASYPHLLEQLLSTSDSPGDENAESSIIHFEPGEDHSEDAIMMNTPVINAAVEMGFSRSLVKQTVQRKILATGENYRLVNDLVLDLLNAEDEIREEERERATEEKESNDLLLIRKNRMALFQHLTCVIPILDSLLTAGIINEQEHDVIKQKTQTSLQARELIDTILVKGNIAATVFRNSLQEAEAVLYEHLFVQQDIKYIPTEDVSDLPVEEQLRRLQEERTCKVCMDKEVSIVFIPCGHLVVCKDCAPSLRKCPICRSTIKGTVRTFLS

[9] = target: E3 ubiquitin-protein ligase XIAP (Homo sapiens, UniProt P98170); assay: Inhibition of recombinant human His-tagged XIAP (Asn252 to Thr356 residues) expressed in Escherichia coli by TR-FRET assay
E3 ubiquitin-protein ligase XIAP, sequence (P98170 whole entry): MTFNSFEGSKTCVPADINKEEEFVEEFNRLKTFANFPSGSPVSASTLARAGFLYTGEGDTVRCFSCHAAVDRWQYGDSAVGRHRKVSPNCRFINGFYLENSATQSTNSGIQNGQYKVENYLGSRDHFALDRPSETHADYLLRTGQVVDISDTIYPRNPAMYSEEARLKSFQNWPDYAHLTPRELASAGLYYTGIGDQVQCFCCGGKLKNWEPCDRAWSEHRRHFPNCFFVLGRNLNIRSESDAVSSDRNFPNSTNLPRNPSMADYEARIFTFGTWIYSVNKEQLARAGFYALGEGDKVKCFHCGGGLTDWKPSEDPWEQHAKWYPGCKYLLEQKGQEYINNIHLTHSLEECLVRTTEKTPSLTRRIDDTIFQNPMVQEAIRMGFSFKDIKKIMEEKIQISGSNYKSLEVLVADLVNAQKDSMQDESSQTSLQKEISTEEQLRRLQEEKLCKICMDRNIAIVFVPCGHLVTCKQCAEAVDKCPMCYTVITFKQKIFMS

KCL-22 = assay: Growth inhibition of human KCL22 cells up to 1000 nM after 48 hrs by WST-8 assay; assay type: functional, cell-based; summary of the method: as §2
K562 [10] = assay: Growth inhibition of human K562 cells at >= 100 nM after 48 hrs by WST-8 assay; assay type: functional, cell-based; summary of the method: as §2
MOLT-4 = assay: Growth inhibition of human MOLT4 cells up to 1000 nM after 48 hrs by WST-8 assay; assay type: functional, cell-based; summary of the method: as §2
Jurkat = assay: Growth inhibition of human Jurkat cells up to 1000 nM after 48 hrs by WST-8 assay; assay type: functional, cell-based; summary of the method: as §2

| SMILES | inhibition [2] | inhibition [3] | pIC50 [4] | pIC50 [6] | further results |
| --- | --- | --- | --- | --- | --- |
| CN[C@@H](C)C(=O)N[C@H](C(=O)N1CCC[C@H]1c1nc(C(=O)c2cccc(OC)c2)cs1)C1CCCCC1 | – | – | – | 8.32 | growth inhibition (GI) (K562 [5]): inactive |
| CN[C@@H](C)C(=O)N[C@H](C(=O)N1CCC[C@H]1c1nc(C(=O)c2cccc(OCCOCCOCCNC(=O)C3CCN(c4ncc(C(=O)Nc5ccc(OC(F)(F)Cl)cc5)cc4-c4ccn[nH]4)C3)c2)cs1)C1CCCCC1 (stereo partly specified) | Active | Active | 6.44 | 7.07 | growth inhibition (GI) (KCL-22): Active; growth inhibition (GI) (K562 [10]): Active; growth inhibition (GI) (MOLT-4): inactive; growth inhibition (GI) (Jurkat): inactive |
| CN[C@@H](C)C(=O)N[C@H](C(=O)N1CCC[C@H]1c1nc(C(=O)c2cccc(OCCOCCOCCNC(=O)c3cccc(-c4cc(Nc5ccc(OC(F)(F)F)cc5)ncn4)c3)c2)cs1)C1CCCCC1 | – | – | 5.70 | 6.66 | – |

Further lines, with some results ahead:

| inhibition [2] | inhibition [3] | pIC50 [4] | pIC50 [6] | SMILES | further results |
| --- | --- | --- | --- | --- | --- |
| Active | Active | 7.46 | – | COC(=O)C1CCN(c2ncc(C(=O)Nc3ccc(OC(F)(F)Cl)cc3)cc2-c2ccn[nH]2)C1 (stereo unspecified) | fold change (FC) [1]: 92 |
| – | – | 6.47 | < 6.00 | CN[C@@H](C)C(=O)N(C)[C@H](C(=O)N1CCC[C@H]1c1nc(C(=O)c2cccc(OCCOCCOCCNC(=O)C3CCN(c4ncc(C(=O)Nc5ccc(OC(F)(F)Cl)cc5)cc4-c4ccn[nH]4)C3)c2)cs1)C1CCCCC1 (stereo partly specified) | fold change (FC) [7]: 102; pIC50 [8]: < 6.00; pIC50 [9]: < 6.00 |
